Laboratory results from ChEMBL document CHEMBL1131213, “Novel euglycemic and hypolipidemic agents. 1” (J Med Chem, 1998).
Values belong to the compound of their own block, whether it stands above or below them.

Tests used:
[1] = test system: Mus musculus; assay: Percent reduction in blood glucose is evaluated in db/db mice for euglycemic and hypolipidemic activities at a dose of 100 mg/kg
[2] = test system: Mus musculus; assay: Percent reduction in triglyceride (TG) after 9 days of dosing in db/db is evaluated in mice for euglycemic and hypolipidemic activities at a dose of 100 mg/kg
[3] = test system: Mus musculus; assay: Percent reduction in blood glucose is evaluated in db/db mice for euglycemic and hypolipidemic activities at a dose of 200 mg/kg
[4] = test system: Mus musculus; assay: Percent reduction in triglyceride (TG) after 9 days of dosing in db/db is evaluated in mice for euglycemic and hypolipidemic activities
[5] = test system: Mus musculus; assay: Percent reduction in blood glucose is evaluated in db/db mice for euglycemic and hypolipidemic activities at a dose of 10 mg/kg
[6] = test system: Mus musculus; assay: Percent reduction in triglyceride (TG) after 9 days of dosing in db/db is evaluated in mice for euglycemic and hypolipidemic activities at a dose of 10 mg/kg
[7] = test system: Mus musculus; assay: Percent reduction in triglyceride (TG) after 9 days of dosing in db/db is evaluated in mice for euglycemic and hypolipidemic activities at a dose of 200 mg/kg
[8] = Pharmacokinetic parameter [area under curve (AUC)] was evaluated at 10 mg/kg (p.o.) in Wistar rats; assay type: ADME, organism-based; set-up: dose 10 mg/kg, route oral; settings: rat, in vivo, po
Summary of the method: (§1)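 Wistar rats (175-200 g), fasted 12 h, water free, fed 3 h post-dose. Single 10 mg/kg oral dose as 0.5% CMC suspension. Orbital sinus blood taken at 0, 0.5, 1, 2, 3, 5, 8, 12 and 24 h. Plasma assayed by reverse-phase C18 HPLC with fluorescence detection. Noncompartmental analysis gave AUC0-∞, Kel, t1/2, Cmax and tmax.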

[9] = Pharmacokinetic parameter [Kel(1/h)] was evaluated at 10 mg/kg (p.o.) in Wistar rats; assay type: ADME, organism-based; set-up: dose 10 mg/kg, route oral; settings: rat, in vivo, po
Summary of the method: as §1

[10] = Pharmacokinetic parameter (Cmax) was evaluated at 10 mg/kg (p.o.) in Wistar rats; assay type: ADME, organism-based; set-up: dose 10 mg/kg, route oral; settings: rat, in vivo, po
Summary of the method: as §1

[11] = test system: Rattus norvegicus; assay: Tissue level at 10 mg/kg/po in wistar rats in blood; assay type: ADME, organism-based; settings: in vivo
Summary of the method: (§2)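 Wistar rats, two per drug, given 10 mg/kg orally and sacrificed at plasma tmax. Blood/plasma drawn just before sacrifice. Tissues perfused with phosphate buffer pH 5.8 and homogenized 1:4 in buffer. Drug measured by HPLC and reported as µg/g wet tissue. Ratios are tissue over plasma.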

[12] = test system: Rattus norvegicus; assay: Tissue level at 10 mg/kg/po in wistar rats in brown fat; assay type: ADME, organism-based; settings: in vivo
Summary of the method: as §2

[13] = test system: Rattus norvegicus; assay: Tissue level at 10 mg/kg/po in wistar rats in heart; assay type: ADME, organism-based; settings: in vivo
Summary of the method: as §2

[14] = test system: Rattus norvegicus; assay: Tissue level at 10 mg/kg/po in wistar rats in plasma; assay type: ADME, organism-based; settings: in vivo
Summary of the method: as §2

[15] = test system: Rattus norvegicus; assay: Tissue level at 10 mg/kg/po in wistar rats in skeletal muscle; assay type: ADME, organism-based; settings: in vivo
Summary of the method: as §2

[16] = test system: Rattus norvegicus; assay: Tissue level at 10 mg/kg/po in wistar rats in subcutaneous fat; assay type: ADME, organism-based; settings: in vivo
Summary of the method: as §2

[17] = Pharmacokinetic parameter (tmax(h)) was evaluated at 10 mg/kg (p.o.) in Wistar rats; assay type: ADME, organism-based; set-up: dose 10 mg/kg, route oral; settings: rat, in vivo, po
Summary of the method: as §1

[18] = Ratio between level in brown fat to that of the level in plasma; assay type: ADME
Summary of the method: as §2

[19] = Ratio between level in heart to that of the level in plasma; assay type: ADME
Summary of the method: as §2

[20] = Ratio between level in liver to that of the level in plasma; assay type: ADME, tissue-based
Summary of the method: as §2

[21] = Ratio between level in skeletal muscle to that of the level in plasma; assay type: ADME
Summary of the method: as §2

[22] = Ratio between level in subcutaneous fat to that of the level in plasma; assay type: ADME
Summary of the method: as §2

[23] = test system: Rattus norvegicus; assay: Tissue level at 10 mg/kg/po in wistar rats in liver; assay type: ADME, organism-based; settings: in vivo
Summary of the method: as §2

[24] = Pharmacokinetic parameter (half-life) was evaluated at 10 mg/kg (p.o.) in Wistar rats; assay type: ADME, organism-based; set-up: dose 10 mg/kg, route oral; settings: rat, in vivo, po
Summary of the method: as §1

[25] = Ratio between level in blood to that of the level in plasma; assay type: ADME
Summary of the method: as §2

[26] = Pharmacokinetic Parameter [Area under curve (AUC)] was evaluated at 10 mg/kg (p.o.) in Wistar rats; assay type: ADME, organism-based; set-up: dose 10 mg/kg, route oral; settings: rat, in vivo, po
Summary of the method: as §1

[27] = Pharmacokinetic Parameter [Kel(1/h)] was evaluated at 10 mg/kg (p.o.) in Wistar rats; assay type: ADME, organism-based; set-up: dose 10 mg/kg, route oral; settings: rat, in vivo, po
Summary of the method: as §1

[28] = Pharmacokinetic Parameter (Cmax) was evaluated at 10 mg/kg (p.o.) in Wistar rats; assay type: ADME, organism-based; set-up: dose 10 mg/kg, route oral; settings: rat, in vivo, po
Summary of the method: as §1

[29] = Pharmacokinetic Parameter [tmax(h)] was evaluated at 10 mg/kg (p.o.) in Wistar rats; assay type: ADME, organism-based; set-up: dose 10 mg/kg, route oral; settings: rat, in vivo, po
Summary of the method: as §1

[30] = Pharmacokinetic Parameter (half-life) was evaluated at 10 mg/kg (p.o.) in Wistar rats; assay type: ADME, organism-based; set-up: dose 10 mg/kg, route oral; settings: rat, in vivo, po
Summary of the method: as §1

SMILES: O=C1NC(=O)C(Cc2ccc(OCCn3c4ccccc4c4ccccc43)cc2)S1 (stereo unspecified)
Reduction [1]: 0%
Reduction [2]: 21%

SMILES: O=C1NC(=O)/C(=C/c2ccc(OCCn3ccc4ccccc43)cc2)S1
Reduction [3]: 33%
Reduction [4]: 37%

SMILES: CN(CCOc1ccc(/C=C2\SC(=O)NC2=O)cc1)c1ccccn1
Reduction [5]: 56%
Reduction [1]: 56%
Reduction [6]: 32%
Reduction [2]: 32%

SMILES: O=C1NC(=O)/C(=C/c2ccc(OCCN3CCc4ccccc43)cc2)S1
Reduction [3]: 61%
Reduction [7]: 83%

SMILES: O=C1NC(=O)/C(=C\c2ccc(OCCn3c4ccccc4c4ccccc43)cc2)S1
Reduction [1]: 0%
Reduction [2]: 44%

SMILES: Cc1c(C)n(CCOc2ccc(/C=C3\SC(=O)NC3=O)cc2)c2ccccc12
Reduction [3]: 40%
Reduction [7]: 2%

AUC [8]: 129000 ng·h/mL
k el [9]: 6.94e-05 s⁻¹
Cmax [10]: 14500 ng/mL
Concentration [11]: 7240 ng/mL
Concentration [12]: 1.23 µg/g
Concentration [13]: 2.45 µg/g
Concentration [14]: 11800 ng/mL
Concentration [15]: 0.85 µg/g
Concentration [16]: 1.5 µg/g
Tmax [17]: 3.67 h
Kp [18]: 0.1
Kp [19]: 0.21
Kp [20]: 0.85
Kp [21]: 0.07
Kp [22]: 0.13
Concentration [23]: 10.01 µg/g
half-life [24]: 3.28 h
blood plasma ratio [25]: 0.62
SMILES: O=C1NC(=O)C(Cc2ccc(OCCn3ccc4ccccc43)cc2)S1 (stereo unspecified)
Reduction [1]: 74%
Reduction [2]: 77%

SMILES: O=C1NC(=O)/C(=C/c2ccc(OCCn3c(C(=O)O)cc4ccccc43)cc2)S1
Reduction [3]: 12%
Reduction [7]: 0%

SMILES: O=C1NC(=O)/C(=C/c2ccc(OCCn3ccc4cc(Cl)ccc43)cc2)S1
Reduction [3]: 39%
Reduction [7]: 11%

SMILES: O=C1NC(=O)C(Cc2ccc(OCCN3CCc4ccccc43)cc2)S1 (stereo unspecified)
Reduction [3]: 33%
Reduction [7]: 79%

SMILES: COC(=O)C(N)Cc1cn(CCOc2ccc(/C=C3\SC(=O)NC3=O)cc2)c2ccccc12 (stereo unspecified)
Reduction [1]: 27%
Reduction [2]: 64%

SMILES: CCOC(=O)c1cc2ccccc2n1CCOc1ccc(/C=C2\SC(=O)NC2=O)cc1
Reduction [3]: 0%
Reduction [7]: 13%

SMILES: O=C1NC(=O)/C(=C/c2ccc(OCCn3cnc4ccccc43)cc2)S1
Reduction [3]: 33%
Reduction [7]: 76%

SMILES: O=C1NC(=O)/C(=C/c2ccc(OCCn3ccc4cccnc43)cc2)S1
Reduction [3]: 36%
Reduction [7]: 79%

SMILES: O=C1NC(=O)/C(=C/c2ccc(OCCn3ccnc3)cc2)S1
Reduction [3]: 13%
Reduction [7]: 72%

SMILES: O=C1NC(=O)C(Cc2ccc(OCCn3ccc4cccnc43)cc2)S1 (stereo unspecified)
Reduction [3]: 33%
Reduction [7]: 74%

SMILES: Cc1cc2ccccc2n1CCOc1ccc(/C=C2\SC(=O)NC2=O)cc1
Reduction [3]: 16%
Reduction [7]: 41%

AUC [26]: 59200 ng·h/mL
k el [27]: 0.0002 s⁻¹
Cmax [28]: 29400 ng/mL
Concentration [11]: 13800 ng/mL
Concentration [12]: 2.1 µg/g
Concentration [13]: 1.63 µg/g
Concentration [14]: 27200 ng/mL
Concentration [15]: 0.87 µg/g
Concentration [16]: 14.32 µg/g
Tmax [29]: 0.5 h
half-life [30]: 1.02 h
Kp [18]: 0.08
Kp [19]: 0.06
Kp [20]: 0.4
Kp [21]: 0.03
Kp [22]: 0.53
Concentration [23]: 10.9 µg/g
blood plasma ratio [25]: 0.51
SMILES: CN(CCOc1ccc(CC2SC(=O)NC2=O)cc1)c1ccccn1.O=C(O)/C=C\C(=O)O (stereo unspecified) [ROSIGLITAZONE MALEATE]
Reduction [5]: 55%
Reduction [4]: 37%

SMILES: CN(CCOc1ccc(CC2SC(=O)NC2=O)cc1)c1ccccn1 (stereo unspecified) [ROSIGLITAZONE]
Reduction [5]: 100%
Reduction [1]: 71%
Reduction [3]: 67%
Reduction [6]: 46%
Reduction [2]: 46%
Reduction [7]: 55%

SMILES: Cc1c(C)c2c(c(C)c1O)CCC(C)(COc1ccc(CC3SC(=O)NC3=O)cc1)O2 (stereo unspecified) [TROGLITAZONE]
Reduction [5]: 41%
